Tests used:
Format in all cases: functional
[1] = tested on: Rattus norvegicus; experiment: Thyroid uptake in percent injected dose/gram (range) was determined in female fischer rat after 1251-labelled compound complexed with bovine serum albumin was injected intravenously after 60 minutes
In short: (§1)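 Female Fischer 344 rats, 10–12 weeks old (170–200 g), fed and watered ad libitum. ¹²⁵I-labeled fatty acid in 0.5 mL absolute ethanol added dropwise to stirred 6% bovine serum albumin at 40 °C (final ethanol 10%), 0.22-μm filtered, given into a lateral tail vein under ether anesthesia. At set times: ether anesthesia, cervical fracture, organs excised, rinsed, blotted, weighed and gamma counted. Values are % injected dose/g, 3–4 rats per time point.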

[2] = tested on: Rattus norvegicus; experiment: Liver uptake in percent injected dose/gram (range) was determined in female fischer rat after 1251-labelled compound complexed with bovine serum albumin was injected intravenously after 5 minutes; in short: as §1
[3] = tested on: Rattus norvegicus; experiment: Heart uptake in percent injected dose/gram (range) was determined in female fischer rat after 1251-labelled compound complexed with bovine serum albumin was injected intravenously after 5 minutes; in short: as §1
[4] = tested on: Rattus norvegicus; experiment: Kidneys uptake in percent injected dose/gram (range) was determined in female fischer rat after 1251-labelled compound complexed with bovine serum albumin was injected intravenously after 5 minutes; in short: as §1
[5] = tested on: Rattus norvegicus; experiment: Kidneys uptake in percent injected dose/gram (range) was determined in female fischer rat after 1251-labelled compound complexed with bovine serum albumin was injected intravenously after 60 minutes; in short: as §1
[6] = tested on: Rattus norvegicus; experiment: Liver uptake in percent injected dose/gram (range) was determined in female fischer rat after 1251-labelled compound complexed with bovine serum albumin was injected intravenously after 60 min; in short: as §1
[7] = tested on: Rattus norvegicus; experiment: Lungs uptake in percent injected dose/gram (range) was determined in female fischer rat after 1251-labelled compound complexed with bovine serum albumin was injected intravenously after 60 minutes; in short: as §1
[8] = tested on: Rattus norvegicus; experiment: Thyroid uptake in percent injected dose/gram (range) was determined in female fischer rat after 1251-labelled compound complexed with bovine serum albumin was injected intravenously after 5 minutes; in short: as §1
[9] = tested on: Rattus norvegicus; experiment: Blood uptake in percent injected dose/gram (range) was determined in female fischer rat after 1251-labelled compound complexed with bovine serum albumin was injected intravenously after 60 minutes; in short: as §1
[10] = tested on: Rattus norvegicus; experiment: Blood uptake in percent injected dose/gram (range) was determined in female fischer rat after 1251-labelled compound complexed with bovine serum albumin was injected intravenously after 5 minutes; in short: as §1
[11] = tested on: Rattus norvegicus; experiment: Heart uptake in percent injected dose/gram (range) was determined in female fischer rat after 1251-labelled compound complexed with bovine serum albumin was injected intravenously after 60 minutes; in short: as §1
[12] = tested on: Rattus norvegicus; experiment: Lungs uptake in percent injected dose/gram (range) was determined in female fischer rat after 1251-labelled compound complexed with bovine serum albumin was injected intravenously after 5 minutes; in short: as §1
[13] = tested on: Rattus norvegicus; experiment: Kidneys uptake in percent injected dose/gram (range) was determined in female fischer rat after 1251-labelled compound complexed with bovine serum albumin was injected intravenously after 30 minutes; in short: as §1
[14] = tested on: Rattus norvegicus; experiment: Kidneys uptake in percent injected dose/gram (range) was determined in female fischer rat after 1251-labelled compound complexed with bovine serum albumin was injected intravenously after 5 hours; in short: as §1
[15] = tested on: Rattus norvegicus; experiment: Lungs uptake in percent injected dose/gram (range) was determined in female fischer rat after 1251-labelled compound complexed with bovine serum albumin was injected intravenously after 5 hours; in short: as §1
[16] = tested on: Rattus norvegicus; experiment: Blood uptake in percent injected dose/gram (range) was determined in female fischer rat after 1251-labelled compound complexed with bovine serum albumin was injected intravenously after 5 hours; in short: as §1
[17] = tested on: Rattus norvegicus; experiment: Lungs uptake in percent injected dose/gram (range) was determined in female fischer rat after 1251-labelled compound complexed with bovine serum albumin was injected intravenously after 30 minutes; in short: as §1
[18] = tested on: Rattus norvegicus; experiment: Thyroid uptake in percent injected dose/gram (range) was determined in female fischer rat after 1251-labelled compound complexed with bovine serum albumin was injected intravenously after 5 hours; in short: as §1
[19] = tested on: Rattus norvegicus; experiment: Heart uptake in percent injected dose/gram (range) was determined in female fischer rat after 1251-labelled compound complexed with bovine serum albumin was injected intravenously after 30 minutes; in short: as §1
[20] = tested on: Rattus norvegicus; experiment: Thyroid uptake in percent injected dose/gram (range) was determined in female fischer rat after 1251-labelled compound complexed with bovine serum albumin was injected intravenously after 30 minutes; in short: as §1
[21] = tested on: Rattus norvegicus; experiment: Liver uptake in percent injected dose/gram (range) was determined in female fischer rat after 1251-labelled compound complexed with bovine serum albumin was injected intravenously after 5 hours; in short: as §1
[22] = tested on: Rattus norvegicus; experiment: Heart uptake in percent injected dose/gram (range) was determined in female fischer rat after 1251-labelled compound complexed with bovine serum albumin was injected intravenously after 5 hours; in short: as §1
[23] = tested on: Rattus norvegicus; experiment: Blood uptake in percent injected dose/gram (range) was determined in female fischer rat after 1251-labelled compound complexed with bovine serum albumin was injected intravenously after 30 minutes; in short: as §1
[24] = tested on: Rattus norvegicus; experiment: Liver uptake in percent injected dose/gram (range) was determined in female fischer rat after 1251-labelled compound complexed with bovine serum albumin was injected intravenously after 30 minutes; in short: as §1
[25] = tested on: Rattus norvegicus; experiment: Kidneys uptake in percent injected dose/gram (range) was determined in female fischer rat after 1251-labelled compound complexed with bovine serum albumin was injected intravenously after 4 hours; in short: as §1
[26] = tested on: Rattus norvegicus; experiment: Liver uptake in percent injected dose/gram (range) was determined in female fischer rat after 1251-labelled compound complexed with bovine serum albumin was injected intravenously after 4 hours; in short: as §1
[27] = tested on: Rattus norvegicus; experiment: Blood uptake in percent injected dose/gram (range) was determined in female fischer rat after 1251-labelled compound complexed with bovine serum albumin was injected intravenously after 4 hours; in short: as §1
[28] = tested on: Rattus norvegicus; experiment: Thyroid uptake in percent injected dose/gram (range) was determined in female fischer rat after 1251-labelled compound complexed with bovine serum albumin was injected intravenously after 60 min; in short: as §1
[29] = tested on: Rattus norvegicus; experiment: Thyroid uptake in percent injected dose/gram (range) was determined in female fischer rat after 1251-labelled compound complexed with bovine serum albumin was injected intravenously after 4 hours; in short: as §1
[30] = tested on: Rattus norvegicus; experiment: Lungs uptake in percent injected dose/gram (range) was determined in female fischer rat after 1251-labelled compound complexed with bovine serum albumin was injected intravenously after 4 hours; in short: as §1
[31] = tested on: Rattus norvegicus; experiment: Heart uptake in percent injected dose/gram (range) was determined in female fischer rat after 1251-labelled compound complexed with bovine serum albumin was injected intravenously after 4 hours; in short: as §1

Compound | Activity [1] [%] | Activity [2] [%] | Activity [3] [%] | Activity [4] [%] | Activity [5] [%] | Activity [6] [%] | Activity [7] [%] | Activity [8] [%] | Activity [9] [%] | Activity [10] [%] | Activity [11] [%] | Activity [12] [%] | Activity [13] [%] | Activity [17] [%] | Activity [19] [%] | Activity [20] [%] | Activity [23] [%] | Activity [24] [%] | Activity [25] [%] | Activity [26] [%] | also measured
O=C(O)CCCCCCCCCCCCCc1ccc(I)cc1 | 2.56 | 4.82 | 2.72 | 1.64 | 1.94 | 2.04 | 1.39 | 1.64 | 1.48 | 1.58 | 1.78 | 1.55 | – | – | – | – | – | – | – | – | –
CC(CCCCCCCCCCCCc1ccc(I)cc1)C(=O)O (racemic) | 11.5 | 7.61 | 1.71 | 1.68 | 1.85 | 2.94 | 1.13 | 7.56 | 1.64 | 1.8 | 1.52 | 1.13 | 1.95 | 1.03 | 1.58 | 5.3 | 1.83 | 3.85 | – | – | Activity [14]: 1.36%; Activity [15]: 0.77%; Activity [16]: 1.07%; Activity [18]: 13.95%; Activity [21]: 1.52%; Activity [22]: 0.59%
CC(CCCCCCCCCCCCc1ccc(I)cc1)CC(=O)O (racemic) [IODOFILTIC ACID] | – | 8.32 | 4.62 | 1.08 | 2.14 | 1.92 | 1.21 | 6.78 | 1.7 | 0.71 | 4.26 | 1.45 | 1.71 | 1.15 | 3.63 | 9.26 | 1.6 | 3.66 | 1.49 | 0.95 | Activity [27]: 1.13%; Activity [28]: 10.66%; Activity [29]: 9.69%; Activity [30]: 0.91%; Activity [31]: 2.27%
O=C(O)CCCCCCCCCCCCCCc1ccc(I)cc1 [IOCANLIDIC ACID] | 7.37 | 6.69 | 2.98 | 0.84 | 1.05 | 3.76 | 1.29 | 7.08 | 1.32 | 0.91 | 2.34 | 1.26 | 1.08 | 1.36 | 2.67 | 10.28 | 1.5 | 5.31 | 0.88 | 1.72 | Activity [27]: 0.7%; Activity [29]: 8.54%; Activity [30]: 0.97%; Activity [31]: 0.93%

— ChEMBL document CHEMBL1122592, “Synthesis and evaluation of radioiodinated terminal p-iodophenyl-substituted alpha- and beta-methyl-branched fatty acids” (1984)
